These results are taken from the RNAGym collection of RNA variant scans (doi:10.1126/science.aae0568).

Sequences and labels used below:
B1: tRNA (parent)
chain: GUUCCGUUGGCGUAAUGGUAACGCGUCUCCCUCCUAAGGAGAAGACUGCGGGUUCGAGUCCCGUACGGAACG

Variants at the floor of the assay were thinned out. Where only a bound is given, the exact number is not on record here.

In this data set the parent is B1. The data set can be described thus: yeast fitness relative to wild type (ratio to wild type); higher = fitter; tRNA-Arg(CCU), competitive growth, 37 C, YPD. The gist of the method:
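Amplicons of the tRNA-Arg(CCU) gene were sequenced, 100-nucleotide paired-end, from the start population and from each end population of a pooled yeast competition. The competition, in six parallel replicates, lasted 24 hours in YPD at 37°C. Fitness relative to wild type was calculated from changes in genotype frequencies. Genotypes had to have ≥ 100 starting reads, and estimates < 0.5 were set to 0.5.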
On to C4U C33U, for which the yeast fitness is 0.789.
A21G C61G C66G: the yeast fitness is not above 0.5.
In the case of U19C A20U C27G G52C, the yeast fitness is not above 0.5.
As to A37U G38C C61U, the yeast fitness was not above 0.5.
Turning to C30G A36G A57U, the yeast fitness was not above 0.5.
The same measure for C34G C66A A69C: 0.599; for U16C A21U: 0.756.
With C34G U59A G68A, the yeast fitness is not above 0.5.
U54A C62U G68U: the yeast fitness was not above 0.5.
As to C27U C31A, the yeast fitness came out at 0.758.
On to C29A A37C A45C U47A, for which the yeast fitness was 0.573.
Turning to A15G C31U C60A, the yeast fitness is 0.584.
On to C24U G51A G67A, for which the yeast fitness was 0.556.
As for A37U C66U, the yeast fitness was 0.627.
For the variant A14C A36G G41A G48C U59C, the yeast fitness is 0.7.
The same measure for U13A C30G: 0.584; for C4G G12C C33G G44C: not above 0.5; for C27A U28G: 0.66.
Take U8C A20U C29U C30G A37G G44A: the yeast fitness is not above 0.5.
On to G63A U64A, for which the yeast fitness worked out at 0.864.
The figure for C27G C33G G41A is not above 0.5; for C22A C24U A36U it is not above 0.5; for G6C A15C G52C it is not above 0.5.
Turning to C31A A40U C46A A70C, the yeast fitness is 0.626.
For G6C U13C C46A, the yeast fitness was determined as 0.627.
Consider C5U C11U A65U C66G, for which the yeast fitness is not above 0.5.
With C27A C31A, the yeast fitness stood at 0.758.
The same measure for A20U A42C G48A: 0.543; for A21C U32A U35C: not above 0.5.
For C30U C49G C61U, the yeast fitness is 0.547.
The figure for C49G G67A is 0.908.
On to U3A C30G G68A, for which the yeast fitness was not above 0.5.
Take U8C A15C A57G A69C: the yeast fitness is not above 0.5.
For the variant U3A A40C C55A C66A, the yeast fitness is not above 0.5.
For the variant G17C G23C A43U C49A C66U A70U, the yeast fitness was 0.603.
As to U8C A57G, the yeast fitness was determined as 0.856.
For C30A C62U G63A A69G, the yeast fitness is not above 0.5.
As to C29G A36G C55U, the yeast fitness was not above 0.5.
Take C24A G41A G44A U53A C66U: the yeast fitness was not above 0.5.
For G58C C61U, the yeast fitness came out at 0.887.
Regarding C4A U7A U8G, the yeast fitness was not above 0.5.
Turning to C5U C27G G38A, the yeast fitness was 0.515.
The same measure for U2G C66U: 0.858; for C24G C46A: 0.937; for U2C U7G U32A U59A: 0.501.
Take C22G G25C: the yeast fitness worked out at 0.977.
Regarding U7G C27A C29U A40U, the yeast fitness was not above 0.5.
As for C33U A43G G52A, the yeast fitness is not above 0.5.
On to C5A G12A U35C G44A G48C C55G A69U, for which the yeast fitness is not above 0.5.
The same measure for C27A A42G G44C C66U: not above 0.5.
On to C5U A45U C62G A65G, for which the yeast fitness is 0.698.
Regarding U19A C24U C29A U54A, the yeast fitness was not above 0.5.
Take G9A A20G A40C A42U A43C G48A: the yeast fitness is not above 0.5.
The figure for G6A G17A A69U is 0.551; for C4U G25A A65G it is 0.718; for G10C U19C C33G it is 0.769.
For C11G A20G C49G, the yeast fitness was not above 0.5.
Regarding G9C U13C C31G A57G, the yeast fitness is not above 0.5.
For U16A A36U C46A, the yeast fitness was not above 0.5.
As to C5G C11U C34A U47A, the yeast fitness came out at 0.528.
For C5U A14U A21G A65C, the yeast fitness was not above 0.5.
Take C5U G48A C55U C66U: the yeast fitness is 0.521.
With C34G C49G G68C, the yeast fitness was found to be 0.629.
The figure for C29U G41A A45C G67U is not above 0.5; for U19C A21C it is 1.12; for U7A A36U C60A U64C it is not above 0.5.
Turning to C29G U35A A42U, the yeast fitness was not above 0.5.
For the variant G9C A20U U28A, the yeast fitness was found to be 0.535.
On to U2A G38C, for which the yeast fitness was 0.635.
The same measure for U28C G67C: 0.845; for C31U A42G G63C C66U: not above 0.5; for U16A C34A A36C A37G G56C C66A: not above 0.5.
The figure for C5U C11G A15U G56C C61G is not above 0.5; for C5G U28A G67C it is 0.634; for G10C G17A A42U it is not above 0.5.
The figure for U3A A65G is 0.899; for A14G C27U U47A C62U C66U it is not above 0.5.
As to U32C A36U C61U, the yeast fitness is not above 0.5.
The figure for C4G A14U C24U C49G G63A is not above 0.5.
For U8A U26A, the yeast fitness was 0.733.
For U2A A21G A36G G44C U59G, the yeast fitness was not above 0.5.
For the variant A15G C66A, the yeast fitness was determined as 0.657.
On to U7A A15U G63A G67A, for which the yeast fitness is not above 0.5.
G12C C31G C33G G48A: the yeast fitness was 0.642.
For the variant A21G G25A, the yeast fitness is 1.12.
Turning to G6A A15C A20U, the yeast fitness was found to be 0.56.
Regarding G6A A15C A20G, the yeast fitness was not above 0.5.
On to C5U A45U C46G, for which the yeast fitness is not above 0.5.
As for C34G U35C, the yeast fitness was found to be 0.613.
The same measure for U16A A21C A45U C60U G67C: not above 0.5.
In the case of G10C C24U G68C, the yeast fitness was not above 0.5.
On to U3A C4G C62U A70C, for which the yeast fitness was determined as 0.754.
Take G17A A20G G25C C34U C46G G63A A65C: the yeast fitness is 0.561.
Turning to U3A A14C A20C U28A C29G U32C G39A A70C, the yeast fitness is not above 0.5.
Consider C5G A14G A21U A57U, for which the yeast fitness is not above 0.5.
With C29G C33A, the yeast fitness came out at 0.641.
The figure for A15C C24G A37C C60U is not above 0.5; for U2A G25C A70G it is 0.568; for C4G U7C C27A it is not above 0.5.
With U3C C22G A70C, the yeast fitness turned out to be 0.679.
In the case of A21U C27G C33U C34A, the yeast fitness was not above 0.5.
As to C4A C5U C24G, the yeast fitness was not above 0.5.
Consider A20U G68U, for which the yeast fitness was 0.792.
As to C27G A40U U59C, the yeast fitness was determined as 0.543.
Take U8A U47A C60A: the yeast fitness was not above 0.5.
Regarding U19A C60G A70C, the yeast fitness turned out to be 0.502.
For the variant C24A G25C, the yeast fitness is 0.702.
The same measure for U2A G41A: 0.773; for U3C G51C: 0.521.
Turning to A14C C34U G39C, the yeast fitness stood at 0.625.
On to C24U C29G C62G, for which the yeast fitness is not above 0.5.
The figure for C30G A57U C66U A70U is not above 0.5; for C61G G63C it is 0.532; for C5G A21G A45U A69U it is 0.634.
Consider U8G C22G G48A C60A U64C A69C, for which the yeast fitness stood at 0.561.
Take C11A A42G: the yeast fitness stood at 0.631.
Turning to C5U C22G C29G C60A G67A, the yeast fitness is not above 0.5.
C24A C27G U53C C55U: the yeast fitness is not above 0.5.
The figure for C24A A43U G51C G52C is not above 0.5; for U2A A45G it is 1.09.
Regarding C49U G63A, the yeast fitness was 0.908.
Regarding G9C U26G C55A, the yeast fitness was not above 0.5.
Turning to A14C G17A G23A C29G A42C G56A C62U, the yeast fitness was not above 0.5.
Take U64C A65C: the yeast fitness came to 0.891.
The figure for U8A A20C A43U A69C is not above 0.5; for U2G C62G it is 0.632; for C34G C49G C61U A70C it is not above 0.5.
Consider U3G G9C, for which the yeast fitness turned out to be 0.573.
Regarding U13A C61A A65G, the yeast fitness was found to be 0.544.
Take G12C C31U C62G: the yeast fitness was found to be 0.557.
Take A14G A57U A65U: the yeast fitness was not above 0.5.
Regarding C5G G6A A15G, the yeast fitness was not above 0.5.
In the case of C11U C22A C29G C33U A57U A70U, the yeast fitness was not above 0.5.
The figure for G12C G58C C60A A65C is not above 0.5.
Consider C5A C29G G67C, for which the yeast fitness came out at 0.588.
The figure for G6C U16A G23C C60U is 0.625.
As to C29A G48A C66U, the yeast fitness is not above 0.5.
For the variant A15C U19A G48A C62G U64C, the yeast fitness is not above 0.5.
As for C22U U35C A36C, the yeast fitness was not above 0.5.
U16A C24U C62U: the yeast fitness turned out to be 0.692.
Consider C5U U35C C62U G68C, for which the yeast fitness is not above 0.5.
For the variant U2C G17A A37C, the yeast fitness is 0.791.
Consider C5U U19C G67C A70U, for which the yeast fitness was not above 0.5.
Turning to G6C C24G C27G C29A C34U, the yeast fitness came out at 0.684.
As to G10A U13A, the yeast fitness is 0.684.
The same measure for G50C G68C: 0.715.
Take U26G A45G C46U U53G G63A C66U A69U: the yeast fitness was not above 0.5.
Consider G6C G52A C55G, for which the yeast fitness is not above 0.5.
For U35A C49G C60A, the yeast fitness was not above 0.5.
On to C46U U54C G58C G67A, for which the yeast fitness is not above 0.5.
Take G39A A42C C66U: the yeast fitness was 0.542.
With G6C C46U, the yeast fitness worked out at 0.966.
The same measure for A36G A45C C66U: 0.787; for U13C G52A A69U: 0.689; for G10U A40G G58A G68C: 0.631.
The figure for G56C A69C is 0.818.
The same measure for C5G C27A C49A: not above 0.5.
Take U16A G39C U54C C55U: the yeast fitness was not above 0.5.
The figure for U16A C29U is 0.775.
The figure for C29U G63A A70U is 0.6; for U19C C27A C30U G56C it is not above 0.5; for C5A A15C C27U C30U U32G U35A A37C U54A it is not above 0.5.
For the variant A37G G39A, the yeast fitness is 0.638.
For the variant A42G C61A, the yeast fitness was found to be 0.553.
The same measure for A20C G25C G44C G58A G68C: not above 0.5.
Consider A14G C29G A37G C46U C66G, for which the yeast fitness was not above 0.5.
As to C5U G41A G52A, the yeast fitness is not above 0.5.
